Assay results reported in ChEMBL document CHEMBL5653623 (J Pharmacol Exp Ther, 2015).
pIC50: −log10 of the molar value. The source made the active and inactive calls. The rule behind the calls is not given here.

Tests used:
Mus musculus [1] = experiment: Effect on behavioral changes in 8 weeks old MitoPark mouse striatum assessed as HVA level at 30 mg/kg/day administered for 3 weeks by HPLC analysis; format: functional
Outline: (§1)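 Striatum from MitoPark mice on diet targeting 30 mg/kg/day or vehicle diet (wild-type littermate controls) was homogenized by sonication in 0.1 M acid at 0.1 g/mL. Samples were held 60 min at 4 °C and centrifuged. Dopamine, DOPAC and HVA were measured by HPLC with electrochemical detection against a 3,4-DHBA internal standard and standard curves. Mean ± SEM.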

[2] = molecular target: Mitogen-activated protein kinase kinase kinase 14 (Homo sapiens, UniProt Q99558); experiment: Inhibition of MAP3K14 (unknown origin)
Chain of Mitogen-activated protein kinase kinase kinase 14 (Q99558 whole entry): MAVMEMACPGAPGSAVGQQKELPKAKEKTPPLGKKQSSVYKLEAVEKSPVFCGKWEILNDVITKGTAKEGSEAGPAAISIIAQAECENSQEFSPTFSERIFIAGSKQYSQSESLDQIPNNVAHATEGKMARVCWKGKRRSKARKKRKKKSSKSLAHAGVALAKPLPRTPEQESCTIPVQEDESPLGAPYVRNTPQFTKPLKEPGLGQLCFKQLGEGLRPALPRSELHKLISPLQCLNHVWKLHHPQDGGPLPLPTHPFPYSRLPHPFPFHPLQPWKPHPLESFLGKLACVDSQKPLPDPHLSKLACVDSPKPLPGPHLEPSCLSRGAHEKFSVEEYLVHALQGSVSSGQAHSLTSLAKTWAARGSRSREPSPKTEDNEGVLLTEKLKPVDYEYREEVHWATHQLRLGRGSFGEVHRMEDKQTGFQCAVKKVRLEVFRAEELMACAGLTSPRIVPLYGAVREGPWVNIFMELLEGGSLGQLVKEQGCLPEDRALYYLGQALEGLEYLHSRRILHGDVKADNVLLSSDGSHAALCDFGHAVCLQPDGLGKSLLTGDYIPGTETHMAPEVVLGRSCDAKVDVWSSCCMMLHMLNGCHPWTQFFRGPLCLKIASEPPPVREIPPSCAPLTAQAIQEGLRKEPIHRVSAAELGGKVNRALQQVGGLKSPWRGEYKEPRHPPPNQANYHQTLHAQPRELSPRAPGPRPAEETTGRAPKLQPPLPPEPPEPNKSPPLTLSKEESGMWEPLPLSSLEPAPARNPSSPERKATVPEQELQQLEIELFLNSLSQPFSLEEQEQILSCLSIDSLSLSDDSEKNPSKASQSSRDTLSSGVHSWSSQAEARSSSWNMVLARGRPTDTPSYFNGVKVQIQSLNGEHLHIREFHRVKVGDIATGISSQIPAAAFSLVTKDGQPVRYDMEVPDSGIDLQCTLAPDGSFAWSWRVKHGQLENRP

[3] = molecular target: Leucine-rich repeat serine/threonine-protein kinase 2 (Mus musculus) (UniProt Q5S006); experiment: In vivo inhibition of LRRK2 in 20 weeks old MitoPark mouse lung assessed as reduction in total LRRK2 protein level at 30 mg/kg/day administered for 15 weeks by Western blotting analysis; format: functional, organism-based
Chain of Leucine-rich repeat serine/threonine-protein kinase 2 (Mus musculus) (Q5S006 whole entry): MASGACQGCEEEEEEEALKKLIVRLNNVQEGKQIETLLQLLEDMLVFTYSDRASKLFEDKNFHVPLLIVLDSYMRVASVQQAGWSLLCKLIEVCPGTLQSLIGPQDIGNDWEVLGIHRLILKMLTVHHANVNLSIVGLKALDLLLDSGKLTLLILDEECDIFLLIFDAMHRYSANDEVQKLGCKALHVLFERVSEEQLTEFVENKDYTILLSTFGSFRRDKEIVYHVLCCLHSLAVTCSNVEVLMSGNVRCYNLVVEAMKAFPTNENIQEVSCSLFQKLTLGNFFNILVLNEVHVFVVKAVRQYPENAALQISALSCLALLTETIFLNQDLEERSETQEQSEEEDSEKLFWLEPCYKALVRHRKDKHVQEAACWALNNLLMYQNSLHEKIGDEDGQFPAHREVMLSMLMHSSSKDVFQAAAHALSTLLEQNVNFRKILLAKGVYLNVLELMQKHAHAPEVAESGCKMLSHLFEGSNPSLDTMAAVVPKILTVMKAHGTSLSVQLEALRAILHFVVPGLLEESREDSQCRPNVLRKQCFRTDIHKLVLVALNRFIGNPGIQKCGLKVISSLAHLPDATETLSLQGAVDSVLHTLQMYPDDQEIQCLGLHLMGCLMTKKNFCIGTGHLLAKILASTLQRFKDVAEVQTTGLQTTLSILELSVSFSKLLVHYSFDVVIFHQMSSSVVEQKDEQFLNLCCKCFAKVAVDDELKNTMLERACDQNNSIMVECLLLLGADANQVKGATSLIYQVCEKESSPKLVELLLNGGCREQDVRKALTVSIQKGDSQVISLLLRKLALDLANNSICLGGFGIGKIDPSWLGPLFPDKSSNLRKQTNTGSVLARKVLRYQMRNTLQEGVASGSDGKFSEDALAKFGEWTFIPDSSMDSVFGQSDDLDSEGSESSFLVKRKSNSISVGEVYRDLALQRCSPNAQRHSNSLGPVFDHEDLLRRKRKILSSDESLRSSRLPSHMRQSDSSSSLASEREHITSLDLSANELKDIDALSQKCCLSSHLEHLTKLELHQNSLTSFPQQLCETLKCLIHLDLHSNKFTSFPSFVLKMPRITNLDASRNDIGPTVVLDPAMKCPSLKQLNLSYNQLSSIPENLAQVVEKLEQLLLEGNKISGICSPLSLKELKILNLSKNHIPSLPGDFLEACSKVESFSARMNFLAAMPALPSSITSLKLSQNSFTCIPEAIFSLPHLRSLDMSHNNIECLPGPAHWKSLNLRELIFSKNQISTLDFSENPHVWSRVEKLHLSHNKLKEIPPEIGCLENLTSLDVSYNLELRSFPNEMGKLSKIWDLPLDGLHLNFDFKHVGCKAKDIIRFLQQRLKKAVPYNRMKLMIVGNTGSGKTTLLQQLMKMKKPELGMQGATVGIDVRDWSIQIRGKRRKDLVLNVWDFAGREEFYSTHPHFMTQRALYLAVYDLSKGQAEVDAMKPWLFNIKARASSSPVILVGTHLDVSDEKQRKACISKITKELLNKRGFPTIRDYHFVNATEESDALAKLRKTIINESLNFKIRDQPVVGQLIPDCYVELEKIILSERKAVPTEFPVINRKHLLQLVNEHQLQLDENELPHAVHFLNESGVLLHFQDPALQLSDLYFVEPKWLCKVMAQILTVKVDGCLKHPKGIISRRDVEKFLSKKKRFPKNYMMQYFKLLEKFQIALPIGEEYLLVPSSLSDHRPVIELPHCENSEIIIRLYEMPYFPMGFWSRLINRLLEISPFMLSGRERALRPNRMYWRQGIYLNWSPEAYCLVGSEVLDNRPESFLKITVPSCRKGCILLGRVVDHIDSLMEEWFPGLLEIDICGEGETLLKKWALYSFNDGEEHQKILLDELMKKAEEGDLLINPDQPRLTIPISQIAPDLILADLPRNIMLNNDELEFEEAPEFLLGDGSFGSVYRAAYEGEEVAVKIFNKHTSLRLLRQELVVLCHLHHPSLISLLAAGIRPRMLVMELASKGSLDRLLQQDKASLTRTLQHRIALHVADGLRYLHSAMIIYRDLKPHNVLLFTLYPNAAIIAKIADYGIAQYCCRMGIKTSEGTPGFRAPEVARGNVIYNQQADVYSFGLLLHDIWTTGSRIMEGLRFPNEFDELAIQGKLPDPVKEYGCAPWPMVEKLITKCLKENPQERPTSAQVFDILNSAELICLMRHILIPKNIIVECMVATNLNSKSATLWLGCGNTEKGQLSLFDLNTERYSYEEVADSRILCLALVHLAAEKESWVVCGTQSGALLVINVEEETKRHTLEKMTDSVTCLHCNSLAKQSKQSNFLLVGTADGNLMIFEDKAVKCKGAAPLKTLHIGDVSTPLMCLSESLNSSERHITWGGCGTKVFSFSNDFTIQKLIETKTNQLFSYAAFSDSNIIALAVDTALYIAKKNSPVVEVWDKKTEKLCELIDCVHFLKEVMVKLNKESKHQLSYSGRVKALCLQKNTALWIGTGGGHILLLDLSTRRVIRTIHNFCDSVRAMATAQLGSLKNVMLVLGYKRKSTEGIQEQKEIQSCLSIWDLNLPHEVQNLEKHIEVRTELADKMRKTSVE
Outline: (§2)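 MitoPark mice on drug-containing diet targeted to 30 mg/kg/day from 5 weeks of age, with the diet reformulated every 3 weeks to hold the target. Untreated-diet MitoPark and wild-type littermate controls. Killed by CO2 at 20 weeks of age. Lung and kidney taken from 5 mice per group for pSer935 and total LRRK2 immunoblots.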

Mus musculus [4] = experiment: Effect on histological changes in 20 weeks old MitoPark mouse lung assessed as slight enlargement of alveolar epithelial cells at 30 mg/kg/day administered for 15 weeks by hematoxylin and eosin staining based microscopic analysis; format: functional, organism-based
Outline: (§3)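 MitoPark mice were fed diet targeting 30 mg/kg/day or vehicle for 15 weeks and euthanized at 20 weeks of age (n=5/group). Kidney and lung were fixed in 10% neutral buffered formalin, paraffin-embedded, sectioned at 5 µm, H&E-stained and examined microscopically.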

[5] = Effect on spontaneous locomotor activity in C57Bl/6 mouse assessed as rearing behaviour administered for 11 days by truScan photo beam activity system analysis; format: toxicity; details: in vivo, 264 h, time 11 day
Outline: (§4)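 Male C57Bl/6 mice, singly housed on a reversed 12 h light cycle, were fed diet formulated to give 3, 10, 30, 60 or 120 mg/kg/day (assumes 3 g/day intake) or untreated diet for 11 days. Body weight and food intake were monitored. Spontaneous locomotion and rearing were recorded over 60 min. On day 11, mice were euthanized 4, 8 or 24 h after dark onset and plasma and brain drug levels measured; n = 5 per group.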

[6] = molecular target: Dual specificity protein kinase CLK2 (Homo sapiens, UniProt P49760); experiment: Inhibition of CLK2 (unknown origin)
Chain of Dual specificity protein kinase CLK2 (P49760 whole entry): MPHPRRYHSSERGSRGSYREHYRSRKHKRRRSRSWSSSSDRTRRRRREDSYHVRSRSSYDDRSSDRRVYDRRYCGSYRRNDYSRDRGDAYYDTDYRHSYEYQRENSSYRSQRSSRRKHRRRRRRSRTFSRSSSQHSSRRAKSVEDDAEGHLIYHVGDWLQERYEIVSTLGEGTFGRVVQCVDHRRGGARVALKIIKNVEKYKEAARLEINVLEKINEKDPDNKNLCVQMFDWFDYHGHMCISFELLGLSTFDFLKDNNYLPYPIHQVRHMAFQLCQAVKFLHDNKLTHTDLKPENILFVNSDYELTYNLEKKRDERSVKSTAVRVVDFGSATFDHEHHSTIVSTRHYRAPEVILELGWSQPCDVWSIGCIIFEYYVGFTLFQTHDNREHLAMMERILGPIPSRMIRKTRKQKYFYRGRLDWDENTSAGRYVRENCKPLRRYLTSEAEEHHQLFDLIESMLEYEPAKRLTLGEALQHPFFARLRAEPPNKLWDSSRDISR

Mus musculus [7] = experiment: Effect on behavioral changes in 8 weeks old MitoPark mouse striatum assessed as DOPAC level at 30 mg/kg/day administered for 3 weeks by HPLC analysis; format: functional; outline: as §1
[8] = AUC in C57Bl/6 mouse at 10 mg/kg, po measured after 480 mins by LC-MS/MS analysis; format: ADME, organism-based; details: in vivo
Outline: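 Male C57Bl/6 mice (20-25 g) given a single IV dose (2 mg/kg) or oral dose (10 mg/kg). Blood was sampled at 5, 15, 30, 60, 120, 240, 360 and 480 min and plasma prepared by centrifugation. Plasma drug levels were measured by LC/MS/MS. Values are mean (CV%), N=3.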

Mus musculus [9] = experiment: Effect on behavioral changes in 14 weeks old MitoPark mouse striatum assessed as HVA level at 30 mg/kg/day by HPLC analysis; format: functional; outline: as §1
[10] = Unbound brain concentration in C57Bl/6 mouse administered for 11 days and measured after 24 hrs; format: ADME, tissue-based; details: in vivo, 264 h, time 11 day; outline: as §4
[11] = Unbound brain concentration in C57Bl/6 mouse at 3 mg/kg, po administered for 1 hr; format: ADME, organism-based; details: in vivo
[12] = molecular target: Leucine-rich repeat serine/threonine-protein kinase 2 (Mus musculus) (UniProt Q5S006); experiment: In vivo inhibition of LRRK2 in C57Bl/6 mouse brain assessed as decrease in pSer935 LRRK2 measured after 1 hr by Western blotting analysis; format: functional, organism-based; details: dose 1-100 mg/kg, route po
Outline: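 Male C57Bl/6 mice, 20-25 g. Single oral dose of 1-100 mg/kg suspended in 30% Captisol (10 mL/kg), or vehicle, given 1 h before CO2 euthanasia. Cortex frozen on dry ice and pSer935 LRRK2 read by Western blot. n = 5 per group.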

Mus musculus [13] = experiment: Effect on behavioral changes in 8 weeks old MitoPark mouse striatum assessed as dopamine level at 30 mg/kg/day administered for 3 weeks by HPLC analysis; format: functional; outline: as §1
[14] = Unbound brain concentration in C57Bl/6 mouse administered for 11 days; format: ADME, tissue-based; details: in vivo, 264 h, dose 3-100 mg/kg, time 11 day; outline: as §4
[15] = molecular target: Leucine-rich repeat serine/threonine-protein kinase 2 (Mus musculus) (UniProt Q5S006); experiment: In vivo inhibition of LRRK2 in MitoPark mouse assessed as reduction in pSer935 LRRK2 at 30 mg/kg administered for 15 weeks and measured after 24 hrs by Western blotting analysis relative to control; format: functional, organism-based
Outline: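 MitoPark mice fed diet targeted to 30 mg/kg/day, or untreated diet, from 5 weeks of age. Cortex collected after 3, 9 or 15 weeks of treatment, n = 10 per group. Blots probed for pSer935 LRRK2, total LRRK2 (MJFF-2 antibody) and GAPDH. pSer935 reported relative to vehicle-diet MitoPark mice.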

[16] = molecular target: Leucine-rich repeat serine/threonine-protein kinase 2 (Mus musculus) (UniProt Q5S006); experiment: In vivo inhibition of LRRK2 in C57Bl/6 mouse brain assessed as reduction in pSer935 LRRK2 at 30 mg/kg administered for 11 days and measured for 4 to 24 hrs by Western blotting analysis; format: functional, organism-based; details: time 11.0 day
Outline: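 Male C57Bl/6 mice, singly housed on a reversed light cycle. Fed drug diet targeted to 3, 10, 30, 60 or 120 mg/kg/day (assuming 3 g/day intake), or untreated diet, for 11 days. Killed 4, 8 or 24 h after dark-cycle onset, n = 5 per group. Cortex immunoblotted for pSer935/total LRRK2 and total LRRK2/GAPDH. Total LRRK2 detected with MJFF2 antibody.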

Mus musculus [17] = experiment: Effect on histological changes in 20 weeks old MitoPark mouse kidney assessed as accumulation of pigment in renal cortical tubules at 30 mg/kg/day administered for 15 weeks by hematoxylin and eosin staining based microscopic analysis; format: functional, organism-based; outline: as §3
Mus musculus [18] = experiment: Effect on behavioral phenotype in 11 weeks old MitoPark mouse assessed as decreased locomotor activity at 30 mg/kg/day administered for 6 weeks and measured after 60 mins truScan photo beam activity system analysis; format: functional, organism-based
Outline: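 MitoPark mice, 5 weeks old, were allocated by baseline 60-min LMA to untreated diet or diet targeting 30 mg/kg/day (reformulated every 3 weeks). Wild-type littermates received vehicle diet. Body weight and food intake were recorded weekly. 60-min LMA (distance, rearing) was run at 8, 11, 14 and 17 weeks of age.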

[19] = Unbound fraction in C57Bl/6 mouse brain; format: ADME, tissue-based
Outline: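 Plasma and brain binding were determined by equilibrium dialysis at 1 μM.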

[20] = molecular target: Leucine-rich repeat serine/threonine-protein kinase 2 (Mus musculus) (UniProt Q5S006); experiment: In vivo inhibition of LRRK2 in 20 weeks old MitoPark mouse lung assessed as reduction in pSer935 LRRK2 level at 30 mg/kg/day administered for 15 weeks by Western blotting analysis; format: functional, organism-based; outline: as §2
[21] = molecular target: Leucine-rich repeat serine/threonine-protein kinase 2 (Mus musculus) (UniProt Q5S006); experiment: In vivo inhibition of LRRK2 in 20 weeks old MitoPark mouse kidney assessed as reduction in total LRRK2 protein level at 30 mg/kg/day administered for 15 weeks by Western blotting analysis; format: functional, organism-based; outline: as §2
[22] = molecular target: Dual specificity protein kinase CLK4 (Homo sapiens, UniProt Q9HAZ1); experiment: Inhibition of CLK4 (unknown origin)
Chain of Dual specificity protein kinase CLK4 (Q9HAZ1 whole entry): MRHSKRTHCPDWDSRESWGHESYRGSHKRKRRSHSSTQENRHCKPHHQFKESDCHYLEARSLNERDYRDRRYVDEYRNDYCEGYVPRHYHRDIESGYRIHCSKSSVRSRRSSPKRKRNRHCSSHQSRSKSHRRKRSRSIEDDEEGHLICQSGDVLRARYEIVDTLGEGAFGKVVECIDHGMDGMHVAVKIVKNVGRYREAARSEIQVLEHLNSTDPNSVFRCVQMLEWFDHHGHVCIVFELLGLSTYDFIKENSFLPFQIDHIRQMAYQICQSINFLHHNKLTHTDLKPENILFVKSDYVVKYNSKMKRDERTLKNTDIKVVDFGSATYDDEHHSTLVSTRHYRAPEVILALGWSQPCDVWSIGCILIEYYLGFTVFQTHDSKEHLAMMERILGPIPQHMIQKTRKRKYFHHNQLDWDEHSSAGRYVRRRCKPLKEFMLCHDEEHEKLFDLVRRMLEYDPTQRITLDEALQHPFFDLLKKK

[23] = Effect on spontaneous locomotor activity in C57Bl/6 mouse assessed as distance traveled administered for 11 days by truScan photo beam activity system analysis; format: toxicity; details: in vivo, 264 h, time 11 day; outline: as §4

For `C[C@@H]1CN(c2cc(-c3n[nH]c4ccc(OC5(C)CC5)cc34)ncn2)C[C@H](C)O1` [MLi-2], the Activity (Mus musculus [1]) was 267.6 ng/g, the pIC50 [2] was 6.61 and the inhibition [3] was “Active”. For the same compound, the Activity (Mus musculus [4]) was “Active”, the Activity [5] was “Non-Toxic” and the pIC50 [6] was 6.22. The Activity (Mus musculus [7]) was 8966 ng/g, the AUC at 8 h [8] was 1.5 µM·h and the Activity (Mus musculus [9]) was 323.7 ng/g. For the same compound, the “Drug uptake(free)” value [10] was “Active”, the “Drug uptake(free)” value [11] was 2.4 nM and the inhibition [12] was “Dose-Dependent Effect”. For the same compound, the Activity (Mus musculus [13]) was 1114 ng/g, the “Drug uptake(free)” value [14] was “Dose-Dependent Effect” and the inhibition [15] was > 90%. For the same compound, the inhibition [16] was “Active”, the Activity (Mus musculus [17]) was “inactive” and the Activity (Mus musculus [18]) was “Active”. The fraction unbound [19] was 0.009, the inhibition [20] was “Active” and the inhibition [21] was “Active”. The pIC50 [22] was 6.65 and the Activity [23] was “Non-Toxic”.
